Experimental data published in ChEMBL document CHEMBL1124343 (J Med Chem, 1989).

Target: T1, Adrenergic receptor alpha-1 (Rattus norvegicus, UniProt P15823+P23944+P43140)
T1 sequence (P15823 whole entry): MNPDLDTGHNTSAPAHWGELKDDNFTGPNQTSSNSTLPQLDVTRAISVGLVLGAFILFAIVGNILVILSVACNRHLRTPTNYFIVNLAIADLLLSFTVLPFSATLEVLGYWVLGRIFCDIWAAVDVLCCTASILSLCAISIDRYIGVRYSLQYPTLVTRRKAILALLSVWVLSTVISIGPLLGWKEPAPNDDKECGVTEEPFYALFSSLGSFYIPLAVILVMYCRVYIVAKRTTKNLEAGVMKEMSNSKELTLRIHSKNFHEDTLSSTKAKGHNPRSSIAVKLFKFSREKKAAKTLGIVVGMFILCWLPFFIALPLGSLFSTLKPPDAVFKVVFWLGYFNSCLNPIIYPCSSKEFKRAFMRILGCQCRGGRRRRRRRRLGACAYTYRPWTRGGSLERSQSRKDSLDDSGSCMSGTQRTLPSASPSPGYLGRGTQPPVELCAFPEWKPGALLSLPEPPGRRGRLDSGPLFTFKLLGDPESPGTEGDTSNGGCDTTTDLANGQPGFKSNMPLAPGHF
T1 sequence (P23944 whole entry): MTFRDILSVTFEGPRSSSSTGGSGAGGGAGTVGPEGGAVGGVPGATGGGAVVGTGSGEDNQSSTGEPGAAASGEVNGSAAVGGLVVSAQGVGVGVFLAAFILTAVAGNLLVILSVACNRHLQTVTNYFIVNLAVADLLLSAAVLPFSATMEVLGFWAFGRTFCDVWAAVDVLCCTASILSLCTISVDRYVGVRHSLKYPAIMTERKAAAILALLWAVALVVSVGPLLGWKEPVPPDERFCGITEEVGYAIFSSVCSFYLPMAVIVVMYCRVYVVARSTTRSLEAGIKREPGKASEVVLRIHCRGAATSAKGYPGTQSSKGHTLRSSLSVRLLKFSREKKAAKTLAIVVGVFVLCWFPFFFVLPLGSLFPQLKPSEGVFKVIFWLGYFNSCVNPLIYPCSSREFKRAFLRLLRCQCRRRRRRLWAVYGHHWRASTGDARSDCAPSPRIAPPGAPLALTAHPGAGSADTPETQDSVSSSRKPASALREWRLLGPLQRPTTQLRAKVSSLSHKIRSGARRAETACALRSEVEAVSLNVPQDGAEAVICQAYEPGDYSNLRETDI
T1 sequence (P43140 whole entry): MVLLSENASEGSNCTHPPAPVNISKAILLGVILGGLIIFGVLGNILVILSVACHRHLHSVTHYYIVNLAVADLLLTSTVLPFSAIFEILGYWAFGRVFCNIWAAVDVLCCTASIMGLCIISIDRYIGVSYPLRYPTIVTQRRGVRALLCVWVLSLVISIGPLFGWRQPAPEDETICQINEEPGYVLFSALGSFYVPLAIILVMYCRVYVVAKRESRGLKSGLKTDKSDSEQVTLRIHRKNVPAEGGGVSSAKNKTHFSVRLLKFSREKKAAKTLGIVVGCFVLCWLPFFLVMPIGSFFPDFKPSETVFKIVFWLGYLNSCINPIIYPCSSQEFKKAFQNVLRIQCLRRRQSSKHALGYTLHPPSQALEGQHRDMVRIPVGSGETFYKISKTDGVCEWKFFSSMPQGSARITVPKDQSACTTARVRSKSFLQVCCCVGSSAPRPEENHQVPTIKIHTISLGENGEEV
Assay: Displacement of [3H]prazosin binding to Alpha-1 adrenergic receptor sites on rat cerebral cortical membranes at 100 nM concentration
Type: cell membranes, Membrane
Details: not given

-Log IC50	Structure (SMILES)
8.35	COC(=O)/C=C/C(=O)Nc1ccc(CCCCC(=O)N2CCN(c3nc(N)c4cc(OC)c(OC)cc4n3)CC2)cc1
7.64	COc1cc2nc(N3CCN(C(=O)/C=C/c4ccc(F)cc4)CC3)nc(N)c2cc1OC
7.17	COc1cc2nc(N3CCN(C(=O)/C=C/c4ccc(NC(=O)CBr)cc4)CC3)nc(N)c2cc1OC
7.53	COC(=O)/C=C/C(=O)Nc1ccc(/C=C/C(=O)N2CCN(c3nc(N)c4cc(OC)c(OC)cc4n3)CC2)cc1
7.4	COc1cc2nc(N3CCN(C(=O)/C(F)=C/c4ccccc4)CC3)nc(N)c2cc1OC
8.47	COc1ccc(/C=C/C(=O)N2CCN(c3nc(N)c4cc(OC)c(OC)cc4n3)CC2)cc1
9.16	COc1cc2nc(N3CCN(C(=O)/C=C/c4ccccc4)CC3)nc(N)c2cc1OC
8.36	C/C=C/C=C/C(=O)N1CCN(c2nc(N)c3cc(OC)c(OC)cc3n2)CC1

Structure (SMILES)	-Log IC50
COc1cc2nc(N3CCN(C(=O)/C=C/c4ccc(N=C=S)cc4)CC3)nc(N)c2cc1OC	6.99

Target: T1, Adrenergic receptor alpha-1
Assay: Compound is evaluated for its ability to compete with [3H]prazosin for binding to Alpha-1 adrenergic receptor sites on rat cerebral cortical membranes at 10 nM concentration
Details: not given

-Log IC50	Structure (SMILES)
8.8	COc1cc2nc(N3CCN(C(=O)C4CC5C=CC4C5)CC3)nc(N)c2cc1OC (stereo unspecified)
8.12	COc1cc2nc(N3CCN(C(=O)C4=CC5C=CC4CC5)CC3)nc(N)c2cc1OC (stereo unspecified)

Target: Adrenergic receptor alpha-1 (Rattus norvegicus) (UniProt P15823+P23944+P43140)
Assay: Irreversible action of compound towards Alpha-1 adrenergic receptor on rat cerebral cortical membranes was determined at 1000 nM concentration
Type: cell membranes
Details: Membrane
In short: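 Cortical membranes in Tris/MgCl2 buffer were preincubated 1 h at 30 °C with compound or buffer alone. Isothiocyanates were run in 50 mM phosphate with 1 mM EDTA, pH 7. Membranes were diluted, kept 10 min on ice and washed by four centrifugations. […] Bmax came from Scatchard plots, at least 3 experiments.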

Decrease in Bmax [%]	Structure (SMILES)
0	COC(=O)/C=C/C=C/C(=O)N1CCN(c2nc(N)c3cc(OC)c(OC)cc3n2)CC1

Target: T1, Adrenergic receptor alpha-1
Assay: Compound is evaluated for its ability to compete with [3H]prazosin for binding to Alpha-1 adrenergic receptor sites on rat cerebral cortical membranes at 1000 nM concentration
Details: not given

-Log IC50	Structure (SMILES)
7.41	COC(=O)/C=C/C=C/C(=O)N1CCN(c2nc(N)c3cc(OC)c(OC)cc3n2)CC1

Target: T1, Adrenergic receptor alpha-1
Assay: Compound is evaluated for its ability to compete with [3H]prazosin for binding to Alpha-1 adrenergic receptor sites on rat cerebral cortical membranes at 100 nM concentration
Details: not given

-Log IC50	Structure (SMILES)
7.88	COc1cc2nc(N3CCN(C(=O)C4OC4c4ccccc4)CC3)nc(N)c2cc1OC (stereo unspecified)

Target: T1, Adrenergic receptor alpha-1
Assay: Binding affinity at Alpha-1 adrenergic receptor sites on rat cerebral cortical membranes by [3H]prazosin displacement.
Details: not given
In short: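 Rat cortex membranes were washed and resuspended in 50 mM Tris pH 7.4 with 10 mM MgCl2, about 200–300 μg protein per tube. […] Nonspecific binding used 10 μM phentolamine. Tubes were run in duplicate, IC50 came from displacement curves, and there were 3–5 experiments or duplicate experiments.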

-Log IC50	Structure (SMILES)
7.7	COc1cc2nc(N3CCN(/C(S)=N/c4ccc(N=[N+]=[N-])cc4)CC3)nc(N)c2cc1OC
7.68	COc1cc2nc(N3CCN(C(=O)/C=C/c4cccc(F)c4)CC3)nc(N)c2cc1OC
8.27	COc1cc2nc(N3CCN(/C(S)=N/C4CCCCC4)CC3)nc(N)c2cc1OC
11.16	COc1cc2nc(N3CCN(/C(S)=N/c4ccccc4)CC3)nc(N)c2cc1OC
7.93	COc1cc2nc(N3CCN(C(=O)c4cccc(CCl)c4)CC3)nc(N)c2cc1OC
7.9	COc1cc2nc(N3CCN(C(=O)/C=C/c4ccc(Cl)cc4)CC3)nc(N)c2cc1OC
7.31	COc1cc2nc(N3CCN(C(=O)c4ccc5ccccc5c4)CC3)nc(N)c2cc1OC
8.47	COc1cc2nc(N3CCN(C(=O)CCc4ccccc4)CC3)nc(N)c2cc1OC
7.47	COc1cc2nc(N3CCN(S(=O)(=O)c4cccs4)CC3)nc(N)c2cc1OC
7.01	COc1cc2nc(N3CCN(/C(S)=N/c4ccc(NC(=S)N5CC5)cc4)CC3)nc(N)c2cc1OC
7.94	COc1cc2nc(N3CCN(S(=O)(=O)c4ccc(C)cc4)CC3)nc(N)c2cc1OC
7.1	COc1cc2nc(N3CCN(C(=O)/C=C/c4ccc(Br)cc4)CC3)nc(N)c2cc1OC
9.29	COc1cc2nc(N3CCN(C(=O)C4CC4c4ccccc4)CC3)nc(N)c2cc1OC (stereo unspecified)
7.9	COc1cc2nc(N3CCN(C(=O)COc4ccccc4)CC3)nc(N)c2cc1OC
7.56	COc1cc2nc(N3CCN(C(=O)Nc4ccccc4)CC3)nc(N)c2cc1OC
7.06	COc1cc2nc(N3CCN(C(=O)/C=C/C(=O)c4ccccc4)CC3)nc(N)c2cc1OC

Structure (SMILES)	-Log IC50
COc1cc2nc(N3CCN(C(=O)c4ccc(N=C=S)c(I)c4)CC3)nc(N)c2cc1OC	7.29
